Compounds with a hit are over-represented: about 1.4% of the library has one in this group of screens.
DDE Tn7 FP inh – inhibitors of Tn7 peptide binding to human fibrin DD(E) | FP displacement of FITC-Tn7 peptide from fibrin DD(E); 0% = median of compound wells per plate | AID 720508 | 370,000 tested, 0.13% active | P02675 | inhibition, % at 8.3 µM;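 active = inhibition above the mean of compounds falling within the control limits plus 3 SD of them, cut at about 14% in these data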;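 note: 0% = plate median of compound wells and 100% = 10 µM Aha-Tn7 peptide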
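Assay system: human fibrin DD(E) protein / Input: 2 µM fibrin DD(E) / Benchmarks: high control of 10 µM Aha-Tn7 peptide / Measured by: fluorescence polarization of the labelled Tn7 tracer / Medium: Tris buffer with calcium and detergent, pH 7.8 / Timing: 10 min compound pre-incubation, 3 h probe incubation at room temperature / Repeats: one replicate per compound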
CAL PDZ FP-1 – CAL PDZ (human) peptide binding inhibition; Q9HD26; purified CAL PDZ, TMR-peptide fluorescence polarization, 1 h; inhibition, % at 24.9 µM; 300,000 tested, 0.92% active; AID 602252;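 active = mean inhibition of at least 30% with at least half of replicates also reaching 30%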;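 note: 0% = DMSO neutral control and 100% = excess unlabeled competitor peptide PRC23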
CAL PDZ FP-2 – inhibitors of human CAL PDZ peptide binding; Q9HD26; purified CAL PDZ, TMR-peptide fluorescence polarization, 1 h; inhibition, % at 20 µM; 330,000 tested, 0.02% active;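 active = highest replicate inhibition of at least 40%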;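 note: plate controls were DMSO neutral control wells for no effect and unlabeled competitor peptide control wells for full effect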
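material = purified tagged CAL PDZ domain construct (CerCALP) | buffer or medium = sodium phosphate/NaCl buffer pH 7.4 with TCEP, IgG, Thesit | reagent = TMR-labelled reporter peptide T*-PRC34 bound in PDZ groove | incubation = 1 h room-temperature incubation prior to read | measured by = fluorescence polarization (mP) | evaluation = percent inhibition from loss of millipolarization | control set = unlabelled peptide and DMSO controls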
Tn6 DDE FP – disrupts Tn6 cyclic peptide binding to fibrin D-Dimer-E complex | P02675 | Fibrin DD(E) TRITC-Tn6 fluorescence polarization displacement | inhibition, % at 8.3 µM | 370,000 tested, 0.21% active | AID 720509;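 active = inhibition above a per-campaign cutoff: mean of compounds within control limits plus 3 SD, cut at about 15% in these data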;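 note: 0% = median of all compound wells on the plate and 100% = blocking peptide control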
Arrestin-AP2 inh – blocks beta-arrestin peptide binding to AP2 adaptin; 340,000 tested, 0.31% active; inhibition, % at 10 µM; AID 504490; FITC-arrestin peptide / GST-AP2 beads, flow cytometry; AP2 beta2 appendage carries R879A mutation;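 active = inhibition above a set limit, near 3 SD of compounds lacking own fluorescence, cut at about 54% in these data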;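 note: plate controls were DMSO wells for no effect and 5 µM unlabelled arrestin peptide for full effect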
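System: GST-AP2 R879A bound to glutathione beads, E. coli-expressed. Also added: 50 nM FITC-arrestin peptide. Schedule: compound with beads 12 min RT, then probe 1 h RT. Signal: bead flow cytometry, FITC channel. Read-out basis: percent response.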
Arr AP2 CP1 – blocks beta-arrestin peptide binding to human AP2; inhibition, % at 10 µM; shares compounds with Arrestin-AP2 inh; 1,300 tested, 2% active; GST-AP2 beads, FITC arrestin peptide binding, flow cytometry; GST-fused beta2-adaptin appendage, R879A mutant;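 active = inhibition above a set limit, roughly 3 SD of non-fluorescent compound noise, cut at about 38% in these data; inactive = inhibition at or below that limit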;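 note: loss of bead fluorescence from 50 nM FITC arrestin peptide bound to appendage; 0% = negative control wells and 100% = excess unlabelled arrestin peptide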
Target sequence (P63010 whole entry, looked up, the tested form may be a part, one chain of several): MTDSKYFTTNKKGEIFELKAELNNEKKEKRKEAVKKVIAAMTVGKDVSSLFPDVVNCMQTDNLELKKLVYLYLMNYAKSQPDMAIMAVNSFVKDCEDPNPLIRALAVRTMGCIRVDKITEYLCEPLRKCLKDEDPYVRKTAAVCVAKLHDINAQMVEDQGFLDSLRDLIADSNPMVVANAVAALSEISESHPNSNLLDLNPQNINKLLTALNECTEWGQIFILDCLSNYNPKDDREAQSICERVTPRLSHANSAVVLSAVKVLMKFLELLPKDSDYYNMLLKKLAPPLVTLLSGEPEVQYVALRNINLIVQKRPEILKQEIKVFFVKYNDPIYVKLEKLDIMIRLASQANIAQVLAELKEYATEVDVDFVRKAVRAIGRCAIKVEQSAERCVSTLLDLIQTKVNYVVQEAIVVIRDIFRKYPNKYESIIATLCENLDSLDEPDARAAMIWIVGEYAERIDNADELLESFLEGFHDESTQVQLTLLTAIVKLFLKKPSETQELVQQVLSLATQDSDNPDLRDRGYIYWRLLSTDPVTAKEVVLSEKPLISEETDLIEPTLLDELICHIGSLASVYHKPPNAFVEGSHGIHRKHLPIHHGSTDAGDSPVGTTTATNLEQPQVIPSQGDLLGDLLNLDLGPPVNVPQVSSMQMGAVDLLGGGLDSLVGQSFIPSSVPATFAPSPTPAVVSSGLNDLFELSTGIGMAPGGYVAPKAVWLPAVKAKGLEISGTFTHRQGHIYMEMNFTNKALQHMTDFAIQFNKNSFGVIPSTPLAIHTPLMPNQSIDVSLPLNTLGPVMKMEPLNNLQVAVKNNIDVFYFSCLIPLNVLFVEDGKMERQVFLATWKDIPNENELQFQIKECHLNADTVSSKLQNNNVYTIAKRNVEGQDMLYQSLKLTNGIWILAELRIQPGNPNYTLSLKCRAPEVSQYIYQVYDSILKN
GST-FITC bead – counter-screen for beta-arrestin AP2 inhibitors: GST-GSH bead binding | shares compounds with Arrestin-AP2 inh | GST-fluorescein binding to GSH beads, fluorescence | inhibition, % at 10 µM | 1,300 tested, 2% active | AID 588338;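 active = inhibition above 50%, about 3 SD of the inhibition seen with non-fluorescent compounds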;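 note: fluorescein maleimide labelled GST captured on 4 micron glutathione beads; higher means more loss of bead fluorescence from quenching or blocked binding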
The depositor's hits bear a star; x = no result shown; ! = not confirmed by another sample.

SMILES | DDE Tn7 FP inh | CAL PDZ FP-1 | CAL PDZ FP-2 | Tn6 DDE FP | Arrestin-AP2 inh | Arr AP2 CP1 | GST-FITC bead
CC(C)(C)OC(=O)N1CCC(N[C@@H](Cc2c[nH]c3ccccc23)C(=O)NCCc2c[nH]c3ccccc23)(C(=O)NC2CCCCC2)CC1 | 6 | x | x | -7 | x | x | x
C#CCN1C(=O)[C@]2(NCCc3c2[nH]c2ccc(OC)cc32)c2cc(F)ccc21 | -1 | x | x | 12 | x | x | x
CCCCNCc1cc(OC)c(OCC(N)=O)cc1Br | -1 | 1 | -1 | 1 | -10 | x | x
CN(C)S(=O)(=O)c1cc(NC(=O)COC(=O)C2CSC3(C)CCC(=O)N23)ccc1Cl (stereo not given) | -2 | 4 | 1 | -4 | 8 | -5 | -10
CCCCc1ccc(NC(=O)Nc2cnccn2)cc1 | -3 | -2 | -3 | -6 | 1 | 23 | -5
COc1cc(/C=N/n2c(-c3cc(-c4ccccc4)n[nH]3)n[nH]c2=S)ccc1OCc1ccccc1 | 1 | x | x | 0 | x | x | x
O=[N+]([O-])c1cc(S(=O)(=O)N2CCCC2)ccc1N/N=C/c1cccnc1 | -9 | -2 | 0 | -4 | 70* | 17 | 28
O=C(CSc1ccccc1F)Nc1ccc(N2CCOCC2)cc1 | 4 | x | 0 | -1 | 30 | x | x
O=C(N[C@@H]1CCCc2c1cnn2-c1ccc(F)cc1F)c1ccccn1 | 0 | x | x | -8 | x | x | x
CN1C2=CC=CC=CC2=[N+](C)C12C=CC(=[N+]([O-])[O-])C=C2[N+](=O)[O-] (stereo not given) | -7 | 10 | -1 | -6 | 54* | 2 | -7
N#Cc1cc(C(=O)c2ccccc2OCC(=O)Nc2ccccc2)cn(C2CCCCC2)c1=O | -1 | 1 | -3 | -3 | 108* | 72* | 191*
COc1cccc2c1cc1c(=O)n(CC(=O)NCCCN3CCN(C)CC3)nc(C)n12 | -10 | -3 | 0 | -3 | 59* | -6 | 2
COc1ccc(CNC(=O)COC(=O)c2n[nH]c3ccccc23)cc1 | 3 | -6 | x | -3 | -4 | x | x
COC(=O)[C@H]1C[C@]2(C/C=C(\C)CCC=C(C)C)c3ccccc3N[C@H]2N1 | -8 | x | x | 5 | x | x | x
O=C(NCc1ccc(C(=O)N2CCOCC2)cc1)c1cccc(Br)c1 | 3 | x | x | 1 | x | x | x
Cc1cc(C)cc(NC(=O)CSc2nc3nc(C)cc(C)n3n2)c1 | -4 | x | -1 | 7 | 68* | -7 | 5
Cc1nnc2c3ccccc3c(-c3cccc4ccccc34)nn12 | -2 | x | -4 | -2 | 3 | x | x
CCC[C@H]1[C@@H](NC(=O)c2ccc(C)cc2)CC[C@@]23CCCN2C(=O)CCC[C@@H]13 | -4 | x | x | 0 | x | x | x
O=C(O)c1ccc(N2C(=O)/C(=C/C=C/c3ccccc3)SC2=S)cc1 | 7 | -4 | -2 | -5 | 3 | x | x
Cc1occc1-c1nnc(SCC(=O)Nc2ccc3ncccc3c2)n1-c1ccccc1 | 2 | x | x | -1 | x | x | x
OC[C@H]1CC[C@@H]2O[C@H](CCc3ccc(-c4ccc(F)cc4)cc3)[C@H](n3cc(C4CC4)nn3)C[C@@H]2O1 | 2 | x | x | 2 | x | x | x
Cc1cc(C)c(OCC(=O)Nc2nc3ccccc3[nH]2)c(C)c1 | 6 | -4 | 0 | 5 | 56* | 5 | 3
CCOC(=O)C1=C(COC(=O)CCOc2cccc(C)c2)NC(=O)NC1C (stereo not given) | 4 | -4 | -1 | 10 | 11 | -8 | -6
CCOC(=O)n1c(O)c(N=NC(N)=S)c2cc(C)ccc21 | -4 | -2 | -1 | 0 | 54* | -10 | 2
CCOc1ccc(NC(=O)CN2CCN(CC(=O)Nc3cccc(F)c3)CC2)cc1 | -2 | 20 | 0 | -3 | 8 | x | x
SMILES | DDE Tn7 FP inh | CAL PDZ FP-1 | CAL PDZ FP-2 | Tn6 DDE FP | Arrestin-AP2 inh | Arr AP2 CP1 | GST-FITC bead
CCCn1c(N)c(N(CCOC)C(=O)c2ccccc2F)c(=O)[nH]c1=O | -2 | -3 | 1 | 0 | -9 | x | x
CC1CCCN(CCCNS(=O)(=O)c2cc3c(cc2Br)CCN3C(=O)C2CC2)C1 (stereo not given) | 0 | x | x | 7 | x | x | x
COCCCn1cc(CN2CC=CS2(=O)=O)nn1 | -1 | x | x | -6 | x | x | x
Cc1nn(C(C)(C)C)c(OC(=O)c2ccc(Br)o2)c1Sc1ccccc1 | 6 | -3 | -2 | 2 | 26 | x | x
Cn1c(N)c(C(=O)COC(=O)c2ccco2)c(=O)n(C)c1=O | 2 | -1 | -1 | 4 | 7 | 5 | 0
COc1ccc(Cn2ccc3ccc(-c4ccc5ccn(Cc6ccc(OC)cc6)c5c4)cc32)cc1 | 1 | x | x | 6 | x | x | x
CCCCNC(=O)C[C@@H]1C(=O)N2CCCC3=C2[C@@]1(C(=O)OC)CCCC3 | 4 | x | x | 5 | x | x | x
Cn1c(=O)n(C)c2cc(N3CCCCC3)c(NC(=O)c3cccc(Cl)c3)cc21 | -4 | x | -1 | 0 | 7 | -6 | -4
CCOc1ccc(S(=O)(=O)N2CCCCC2)cc1NC(=O)c1cccnc1OCC | 2 | 21 | -2 | 0 | 14 | -7 | 15
Cc1oc(-c2ccccc2)nc1C(=O)OCC(=O)NC(C)c1ccccc1 (stereo not given) | -2 | -2 | -1 | 1 | -7 | x | x
CCN(CC(=O)Nc1c(F)cccc1F)C(=O)/C=C/c1ccc2ccccc2n1 | 0 | -2 | 0 | 10 | 60* | 22 | 5
Nc1c(C(=O)O)ccc2c1C(=O)c1ccccc1C2=O | 3 | -1 | -1 | 15 | -6 | x | x
O=C(O)Cc1sc(-c2ccccc2)nc1-c1ccc(Cl)cc1 | -2 | x | x | 1 | x | x | x
Cc1ccc(-c2cc(C(F)(F)F)n3ncc(C(=O)N4CCCc5ccccc54)c3n2)cc1 | -3 | -2 | -4 | -5 | -6 | 49*! | 56*!
COc1ccc(CNC(=O)[C@@H](Cc2ccccc2)NC(=O)[C@H]2O[C@@H](n3ccc(=O)[nH]c3=O)[C@H](O)[C@@H]2O)cc1 | -2 | x | x | 6 | x | x | x
CCCOc1ccc(C(CC(=O)O)NC(=O)c2sc3ccccc3c2Cl)cc1 (stereo not given) | -3 | -3 | -1 | -6 | -15 | x | x
COc1ccc(S(=O)(=O)N2CCOCC2)cc1NC(=O)c1ccncc1 | 9 | 5 | -1 | -5 | 2 | -6 | -2
Cc1nnc(SCC(=O)Nc2ccc3c(c2)OCCO3)n1N | 3 | -6 | -1 | -3 | -6 | x | x

Screens deposited in PubChem BioAssay by several laboratories.
